The results in this text go back to ChEMBL document CHEMBL1153851, “(+/-)-3,4-Dihydroxy-8,9-methylenedioxypterocarpan and derivatives: cytotoxic effect on human leukemia cell lines” (Eur J Med Chem, 2009).

For series [1], the system named is HL-60. The experiment in a line: Cytotoxicity against human HL60 cells assessed as cell viability after 72 hrs by MTT assay. It counts as functional, cell-based. The conditions noted are these: HL-60, 72 h. Put shortly:
(§1)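 Cells were kept in RPMI 1640 with 5 × 10^-5 M β-mercaptoethanol, 25 mM Hepes (pH 7.4) and 10% heat-inactivated FCS. Daudi received 20% FCS, and Lucena I received 60 nM vincristine to maintain resistance. Cells were seeded at 2 × 10⁴ cells/mL with compound (0.1–50) for 72 h at 37 °C, 5% CO₂. MTT (5 mg/mL stock) was added for 3 h, formazan was dissolved in DMSO, and A490 was read. Triplicate points; mean of ≥3 experiments.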
For orientation: Formazan colour is commonly taken as a measure of viable cells.

The nature of series [2]: Cytotoxicity against human K562-Lucena 1 cells assessed as cell viability after 72 hrs by MTT assay. In kind it is functional, cell-based. The conditions noted are these: K562-Lucena 1, 72 h. In short, it runs like this:
as §1

The subject of series [3] is K562. The experiment in a line: Cytotoxicity against human K562 cells assessed as cell viability after 72 hrs by MTT assay. The conditions noted are these: K562, 72 h. In kind it is functional, cell-based. Put shortly: as §1
The test system of series [4] is Jurkat. The experiment in a line: Cytotoxicity against human Jurkat cells assessed as cell viability after 72 hrs by MTT assay. In kind it is functional, cell-based. Put shortly:
as §1

Series [5] concerns Daudi. Briefly: Cytotoxicity against human Daudi cells assessed as cell viability after 72 hrs by MTT assay. In kind it is functional, cell-based. In short, it runs like this: as §1
Series [6] in a line: Toxicity against PHA-activated human peripheral lymphocytes assessed as cell viability after 72 hrs by MTT assay. In kind it is cell-based, Lymphocyte. Put shortly: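 PBMC from healthy-volunteer heparinized blood were isolated by Ficoll-Hypaque gradient and resuspended at 10⁶ cells/mL in supplemented RPMI 1640. They were stimulated with PHA and exposed to compound at 2.5–10 µM for 72 h. Controls received diluent without PHA. Viability was read by MTT. Triplicate points; mean ± SD of ≥3 experiments.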

As for `Oc1cc2c(cc1O)[C@@H]1Oc3cc4c(cc3[C@@H]1CO2)OCO4`, the IC50 (in general, the concentration that inhibits the measured activity by half) in series [1] is > 20 µM; in series [2], > 50 µM; in series [3], > 20 µM.
On to `COc1cc2c(cc1O)[C@H]1COc3c(ccc(O)c3O)[C@H]1O2` (racemic), for which the IC50 is 6.4 µM in series [1], > 20 µM in series [2] and > 10 µM in series [3].
With `Oc1ccc2c(c1O)OC[C@@H]1c3cc4c(cc3O[C@H]21)OCO4`, the IC50 in series [4] is 7.6 µM; in series [5] it was 2.8 µM; in series [1], 2.1 µM; in series [2], 3.7 µM; in series [3] it was 3 µM.
As to `Oc1ccc2c(c1)OC[C@@H]1c3cc4c(cc3O[C@H]21)OCO4` [(+)-MAACKIAIN], the IC50 in series [1], in series [2] and in series [3] was > 50 µM in each case.
In the case of `O=C1C=CC2=C(OC[C@@H]3c4cc5c(cc4O[C@H]23)OCO5)C1=O` (racemic), the IC50 in series [5] came to 0.9 µM. Also, the IC50 at 72 h in series [6] came to 2.4 µM.
